CCR6 antag: CCR6 (human) receptor antagonism | CHO-K1 CCR6 PathHunter beta-arrestin, luminescence, CCL20-stimulated | inhibition, % at 20 µM | AID 493098 | P51684 | 340,000 tested, 0.49% active;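 active = compounds whose inhibition of the agonist-driven luminescence signal at 20 µM reaches about 50%, limit read from the data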;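 also: cells stimulated with CCL20 at 14 nM final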
PKA-R2B activ: PKA-R2B complex activation; activation, % at 11.4 µM; 340,000 tested, 0.079% active; P22694+P31323; PKA-R2B holoenzyme dissociation, Cy5-IP20 fluorescence polarization; R2B truncated from residue 108, S112A mutant; 0% DMSO only, 100% 113 µM cGMP;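 active = activation above a cutoff set at the mean over all compounds plus 3 SD, cut at about 18% in these data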;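 also: higher means more holoenzyme dissociation and a rise in polarization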
PKA-R1A activ: activators of PKA-R1A complex; P00514+P68181; PKA-R1A dissociation, Cy5-IP20 fluorescence polarization; scaled: DMSO 0%, 113 µM cGMP 100%; activation, % at 11.4 µM; 340,000 tested, 0.083% active;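 active = percent activation above the mean of all tested compounds plus 3 SD, cut at about 19% in these data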;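 also: higher means more PKAc released from R1A so a rise in polarization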
APJ ag: activates the human apelin receptor APJ | CHO-K1 APJ PathHunter beta-arrestin, luminescence; 0% DMSO wells, 100% apelin | activation, % at 20 µM | AID 2520 | 330,000 tested, 0.11% active | P35414;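 active = activation more than six SD over the plate average, tested at 20 µM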
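Material: engineered CHO-K1 APJ arrestin reporter cells; amount: 1000 CHO-K1 reporter cells seeded per well; incubation: compound stimulation 90 min at 25 °C, detection 60 min; signal: luminescent beta-gal fragment complementation, chemiluminescent substrate; read-out basis: APJ agonist activity; controls: DMSO-only wells as negative, 10 nM Apelin-13 as positive control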
APJ antagonist: APJ receptor antagonism; P35414; CHO-K1 APJ beta-arrestin complementation, luminescence; AID 2521; inhibition, % at 20 µM; 330,000 tested, 0.32% active;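 active = inhibition above about 40% at 20 µM, limit read from the data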;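 also: cells challenged with 10 nM apelin-13 agonist together with compound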
CXCR6 block: CXCR6 (human) receptor inhibition. inhibition, % at 20 µM. 360,000 tested, 0.36% active. AID 602244. CHO-K1 PathHunter CXCR6 beta-arrestin, luminescence; in the data active = inhibition above about 34%, passing the limit was not always enough;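 also: antagonist mode with CXCL16 agonist at 10 nM final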
Target sequence (O00574 whole entry, looked up): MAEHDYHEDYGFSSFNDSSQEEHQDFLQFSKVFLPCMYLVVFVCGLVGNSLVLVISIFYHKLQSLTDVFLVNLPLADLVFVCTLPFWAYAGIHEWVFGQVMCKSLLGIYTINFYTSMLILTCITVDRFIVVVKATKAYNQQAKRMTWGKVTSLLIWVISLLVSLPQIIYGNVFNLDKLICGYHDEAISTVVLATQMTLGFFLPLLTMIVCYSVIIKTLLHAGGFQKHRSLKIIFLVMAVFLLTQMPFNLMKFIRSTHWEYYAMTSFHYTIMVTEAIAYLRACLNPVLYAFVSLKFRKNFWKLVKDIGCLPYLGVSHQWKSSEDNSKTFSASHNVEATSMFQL
APJ antag confirm: APJ receptor antagonism confirmation. shares compounds with APJ antagonist. APJ beta-arrestin recruitment, luminescence, antagonist mode. inhibition, % at 20 µM. 950 tested, 66% active. AID 2766; in the data active = inhibition above about 50%
Hits are given with their value; - = inactive; . = not tested or not shown. An excerpt weighted towards active compounds, which were near 0.88% of everything screened.

SMILES	CCR6 antag	PKA-R2B activ	PKA-R1A activ	APJ ag	APJ antagonist	CXCR6 block	APJ antag confirm
O=C(N/N=C/c1ccc(O)c([N+](=O)[O-])c1)C1CC1(c1ccccc1)c1ccccc1 (stereo not given)	-	-	-	-	41	-	-
CCN(CC)C(=S)SSC(=S)N(CC)CC	60	-	-	-	71	51	108
O=C(NCc1ccc(F)cc1)c1cc(C2CCCCN2C(=O)CCCc2ccccc2)on1 (stereo not given)	.	.	.	.	.	-	.
Cc1cccc(N=C2C(=O)Nc3c(Cl)cccc32)c1	65	-	-	-	63	-	136
O=C(Cc1ccc(Br)cc1)Nc1cccc(Cl)c1	-	.	.	-	-	-	.
COc1ccc(-c2c3c(nc4sc(C(=O)Nc5ccccc5)c(N)c24)CCC3)cc1	-	-	-	-	71	-	-
S=C(NCc1ccco1)N1CCN(c2ccc(Cl)cc2)CC1	-	-	-	-	-	-	.
Cc1ccc(C(=O)CNc2ccccc2C)cc1	86	-	-	-	76	58	120
Cc1ccc(NCC(=O)c2ccc([N+](=O)[O-])cc2)cc1	-	-	-	-	-	-	.
CC1(C)CC2(CC(c3ccccc3F)c3cc(Cl)c(O)cc3O2)NC(=S)N1 (stereo not given)	-	-	-	-	48	-	112
CN(CC(=O)Nc1ccc(Cl)c(C(F)(F)F)c1)C(=O)CC1Sc2ccccc2NC1=O (stereo not given)	-	-	-	-	-	-	.
COC(=O)C1(Cc2cc(-c3ccccc3)no2)CCN(C(=O)OC(C)(C)C)CC1	-	-	-	-	-	-	.
COc1ccc(NC2(c3ccc(Cl)cc3)C(=O)c3ccccc3C2=O)cc1	74	-	-	-	62	-	73
COc1cc2c(cc1OC)C1(CCCC1)CNC2c1cccc([N+](=O)[O-])c1 (stereo not given)	78	-	-	-	47	63	78
COc1cc(C(=O)NC(=S)Nc2ccccc2[N+](=O)[O-])cc(OC)c1OC	-	-	-	-	-	-	.
Cc1cc(C)cc(N(CC(=O)NCCSc2ccccn2)S(=O)(=O)c2ccccc2)c1	-	-	-	-	43	-	-
CC(C)C(NC(=O)C1CCCCC1)C(=O)NCCc1ccccc1 (stereo not given)	-	-	-	-	41	-	-
CC1(C)Cc2c(c(N3CCOCC3)nc3sc4c(NN)ncnc4c23)CS1	56	-	-	-	60	-	89
Cc1cccc(NC(=S)N/N=C2/CCCCc3ccccc32)c1	-	-	-	-	48	-	93
Cc1cc(Cn2nnc3ccccc32)c(O)c(C(C)(C)C)c1	-	-	-	-	43	-	-
Cc1ccc(C(=O)CNc2ccccc2)cc1	83	-	-	-	44	47	110
CN(C)c1ccc2nc3c(=O)[nH]c(=O)nc-3n(CC(O)C(O)C(O)CO)c2c1 (stereo not given)	-	-	-	-	70	-	70
CCOc1ccc(Cl)cc1S(=O)(=O)N1CCC(C(=O)N2CCCC2)CC1	-	-	-	-	-	-	.
CCN(c1ccc(NC(=O)COC(=O)c2ccc([N+](=O)[O-])o2)cc1)C(C)C	-	-	-	-	-	-	.
NS(=O)(=O)c1ccc(N=C2C(=O)Nc3ccccc32)cc1	-	-	-	-	-	-	.
SMILES	CCR6 antag	PKA-R2B activ	PKA-R1A activ	APJ ag	APJ antagonist	CXCR6 block	APJ antag confirm
O=C(COC(=O)CCOc1ccccc1)NCCc1ccccc1	-	-	-	-	-	-	.
Cn1c(O)c(N=Nc2nc(-c3ccccc3)cs2)c2ccccc21	61	-	-	-	50	-	62
CCOc1ccc(N2C(=O)CC(Cc3ccc(Br)cc3)C2=O)cc1 (stereo not given)	-	-	-	-	65	-	-
C[C@@H](C(=O)NC1CCN(Cc2ccccc2)CC1)N1C(=O)N2CCc3c([nH]c4ccccc34)[C@@]2(C)C1=O	-	-	-	-	-	-	.
CCc1cc(=O)oc2cc(OC(C)C(=O)N3CC[C@@]4(O)CCCC[C@H]4C3)ccc12 (stereo not given in full)	.	.	.	.	.	-	.
O=C(Nc1ccc2c(c1)OCO2)C1Cc2c(-c3ccc(Cl)cc3)ccnc2O1 (stereo not given)	.	.	.	.	.	-	.
O=C(Nc1nc(-c2ccccn2)cs1)c1cc(Cl)ccc1[N+](=O)[O-]	77	-	-	-	72	59	97
O=C(Nc1ccc(C(=O)N2CCOCC2)cc1)c1ccc([N+](=O)[O-])cc1	-	-	-	-	-	-	.
COC(=O)c1ccc(N/N=C/c2cc([N+](=O)[O-])cc(OC)c2O)cc1	57	-	-	-	59	42	85
CC(C)C[C@H]1CN(CCCC[C@@H]2CNC(=O)C(=O)N2CC2CCCCC2)C(=O)C(=O)N1CCc1ccccc1	.	.	.	.	.	-	.
Cc1c(C(=O)Nc2nc3ccccc3[nH]2)oc2ccc(Br)cc12	-	-	-	-	-	-	.
N#Cc1ccc(C(=O)Nc2nnc(-c3cccs3)o2)cc1	-	-	-	-	-	-	.
CCOC(=O)c1c(C)nc2sc(C(=O)Nc3ccccc3)c(N)c2c1-c1ccc(OC)cc1	-	-	-	-	41	-	-
NC(=O)c1ccccc1NCC(=O)c1ccc(F)cc1	99	-	-	-	82	-	140
Cc1ccc(C(=O)CNc2cccc([N+](=O)[O-])c2)cc1	-	-	-	-	55	-	-
Cc1ccc(C(=O)CNc2ccc(Br)cc2)cc1	56	-	-	-	84	-	102
COc1ccc(Cn2cc(CN3CC(N4CCSCC4)CS3(=O)=O)nn2)cc1 (stereo not given)	.	.	.	.	.	-	.
O=C(CN1CCCCC1)NCC1(c2ccccc2)CCCC1	-	-	-	-	-	-	.
COc1ccc(CN2C(=O)C(C)Nc3ncnc(N4CCN(c5ccccc5)CC4)c32)cc1 (stereo not given)	80	-	-	-	68	68	115
Cc1cc(C(=O)Nc2nc(-c3ccccn3)cs2)ccc1[N+](=O)[O-]	-	-	-	-	-	-	.
COCCN(C(=O)c1csnn1)C(C(=O)NC1CCCC1)c1ccccc1F (stereo not given)	-	-	-	-	53	-	-
CCOc1ccc(C(=O)NC(=S)Nc2ccccc2N2CCCCC2)cc1[N+](=O)[O-]	-	-	-	-	-	-	.
CN1C2CCC1/C(=C\c1ccc(F)cc1)C(=O)/C2=C/c1ccc(F)cc1	-	-	-	-	-	-	.
O=C(c1ccco1)N(Cc1cccs1)C1CCS(=O)(=O)C1 (stereo not given)	-	-	-	-	47	-	-
